DDE Tn6 FP inh = inhibitors of Tn6 peptide binding to human fibrin DD(E). AID 720509. inhibition, % at 8.3 µM. P02675. Fibrin DD(E) TRITC-Tn6 fluorescence polarization displacement. 370,000 tested, 0.21% active;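 active = inhibition above a per-campaign cutoff: mean of compounds within control limits plus 3 SD, cut at about 15% in these data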;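 also: 0% = median of all compound wells on the plate and 100% = blocking peptide control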
Tn7 DDE FP = inhibitors of Tn7 peptide binding to human fibrin DD(E) | FP displacement of FITC-Tn7 peptide from fibrin DD(E); 0% = median of compound wells per plate | inhibition, % at 8.3 µM | 370,000 tested, 0.13% active | AID 720508;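 active = inhibition above the mean of compounds falling within the control limits plus 3 SD of them, cut at about 14% in these data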;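 also: 0% = plate median of compound wells and 100% = 10 µM Aha-Tn7 peptide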
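Assay system: human fibrin DD(E). Input: DD(E) 2 µM final. Medium: Tris buffer with calcium and detergent, pH 7.8. Compound dosing: single point at 8.3 µM. Timing: 10 min plus 3 h, room temperature. Technique: fluorescence polarization of the labelled Tn7 tracer. Read-out: percent inhibition. Replicates: singlicate testing.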
PLCb3 inh = PLC-beta3 (human) inhibition, primary screen | inhibition, % at 12.2 µM | 370,000 tested, 0.18% active | Purified PLC-beta3, fluorogenic substrate, fluorescence | Q01970;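 also: 0% = median of compound wells on plate and 100% = full blocker control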
FID counter = counter-screen for HCV NS3 helicase inhibitors: DNA intercalator displacement; inhibition, % at 7.9 µM; AID 1845; DNA fluorescent intercalator displacement, fluorescence; 290,000 tested, 0.17% active; in the data active = inhibition above about 37%;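 also: 0% = vehicle and 100% = reference compound; higher means more ethidium bromide displaced from hairpin DNA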
PLCg1 inh = inhibitors of human phospholipase C gamma1. P19174. purified PLC-gamma1, fluorogenic substrate, fluorescence. inhibition, % at 12.2 µM. 370,000 tested, 0.84% active; in the data active = inhibition above about 9.5%
Target sequence (P19174 whole entry, looked up): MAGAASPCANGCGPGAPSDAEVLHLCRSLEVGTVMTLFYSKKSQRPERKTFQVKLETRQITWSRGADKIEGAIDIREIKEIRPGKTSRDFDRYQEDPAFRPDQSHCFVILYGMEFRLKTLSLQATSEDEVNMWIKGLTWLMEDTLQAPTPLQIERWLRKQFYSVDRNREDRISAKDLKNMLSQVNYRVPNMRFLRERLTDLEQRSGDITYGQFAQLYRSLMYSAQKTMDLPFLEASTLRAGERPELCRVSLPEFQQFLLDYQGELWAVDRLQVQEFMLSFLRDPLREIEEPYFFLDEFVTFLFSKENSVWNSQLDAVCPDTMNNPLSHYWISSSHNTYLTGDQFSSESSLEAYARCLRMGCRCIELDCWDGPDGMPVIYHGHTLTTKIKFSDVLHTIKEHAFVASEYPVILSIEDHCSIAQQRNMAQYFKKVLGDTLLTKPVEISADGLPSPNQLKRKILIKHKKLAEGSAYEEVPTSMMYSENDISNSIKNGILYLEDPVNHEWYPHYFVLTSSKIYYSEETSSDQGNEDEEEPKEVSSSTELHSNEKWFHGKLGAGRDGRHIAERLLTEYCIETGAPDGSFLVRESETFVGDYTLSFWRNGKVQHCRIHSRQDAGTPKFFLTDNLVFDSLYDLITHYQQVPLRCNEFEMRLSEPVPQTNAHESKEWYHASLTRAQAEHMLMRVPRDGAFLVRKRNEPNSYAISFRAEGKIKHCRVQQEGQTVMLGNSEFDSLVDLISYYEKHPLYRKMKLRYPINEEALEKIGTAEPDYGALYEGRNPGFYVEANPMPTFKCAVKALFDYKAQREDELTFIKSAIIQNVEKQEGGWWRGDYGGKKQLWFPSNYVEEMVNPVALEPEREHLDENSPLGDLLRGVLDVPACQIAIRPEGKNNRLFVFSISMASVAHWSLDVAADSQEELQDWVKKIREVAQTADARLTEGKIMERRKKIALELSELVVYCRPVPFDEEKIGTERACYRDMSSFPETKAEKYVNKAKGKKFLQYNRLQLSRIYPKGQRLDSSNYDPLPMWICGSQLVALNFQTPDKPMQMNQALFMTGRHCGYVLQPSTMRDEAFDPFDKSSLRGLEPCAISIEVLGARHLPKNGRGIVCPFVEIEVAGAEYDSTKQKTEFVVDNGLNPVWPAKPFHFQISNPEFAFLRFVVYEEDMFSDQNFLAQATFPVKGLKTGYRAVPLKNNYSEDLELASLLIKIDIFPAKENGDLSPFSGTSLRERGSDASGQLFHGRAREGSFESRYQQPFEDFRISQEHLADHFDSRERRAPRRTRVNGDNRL
PLCg1 ctr = PLC-gamma1 inhibition, counter-screen for PLC-beta3 hits; shares compounds with PLCg1 inh; purified PLC-gamma1, fluorogenic substrate, fluorescence; inhibition, % at 12.3 µM; 3,300 tested, 3.1% active; in the data active = inhibition above about 9.5%
PLCbeta3 conf = confirmation of human PLC-beta3 inhibitors. inhibition, % at 12.3 µM. 3,300 tested, 1% active. shares compounds with PLCg1 inh. purified PLC-beta3, fluorogenic substrate fluorescence. AID 743261
Starred values were filed as active, the others as inactive; i = inactive; / = not tested or not shown. Only some compounds are listed: those with a hit (about 1.4% of all), similar ones and a draw of the others. Rule as the data show it, unless noted: active = inhibition above about 11%; inactive = the rest.

SMILES	DDE Tn6 FP inh	Tn7 DDE FP	PLCb3 inh	FID counter	PLCg1 inh	PLCg1 ctr	PLCbeta3 conf
O=C(NCc1ccccc1)C1Cc2ccccc2CN1C(=O)c1ccco1 (configuration not stated)	-2	-4	-7	-10	2	/	/
Cn1cccc1C(=O)NC(=O)COC(=O)CCNS(=O)(=O)c1cccc(C(F)(F)F)c1	3	-3	-11	/	-2	/	/
Nc1ccc(N2CCOCC2)c2nonc12	-2	2	-12	9	31*	-4	-1
CC(=O)N1C[C@@H](c2c[nH]c3ccccc23)C=C[C@H]1C(=O)NS(=O)(=O)c1ccc(C)cc1	4	-8	-17	/	53*	48*	-16
O=C(CN1C(=O)c2ccccc2S1(=O)=O)N1CCN(c2ccc(F)cc2)CC1	-10	-6	7	-20	11*	-5	-3
CCOc1ccc(NC2OC(C)C(O)C(O)C2O)c([N+](=O)[O-])c1 (configuration not stated)	5	-1	0	0	-1	/	/
Cc1nnc(N/N=C/c2cccc(C(F)(F)F)c2)n1N	4	3	11	-3	13*	-3	0
CC12CC3(C)CC(C)(C1)CC(C(N)=O)(C2)C3	3	8	13*	-6	11*	4	-2
CCOC(=O)c1cccc(NC(=O)CN(c2ccc(OC)cc2)S(=O)(=O)c2c(C)noc2C)c1	-2	-4	4	-15	2	/	/
COc1ccc(OCC(O)CNC(=O)c2ccc(C)cc2)cc1 (configuration not stated)	4	-7	-3	-6	3	/	/
COc1cc2c(c(O)c1OC)C1Cc3ccc(OC)c(OC)c3CN1CC2 (configuration not stated)	4	4	-25	/	-21	/	/
CC(C)Oc1ccc(C(CC(=O)NCCCN(C)C)c2ccc(F)cc2)cc1 (configuration not stated)	7	0	1	19	2	/	/
Cc1cc(C)nc(/N=C(/NC(=O)c2ccccc2)Nc2ccccc2)n1	-3	-4	0	1	3	/	/
COc1ccc(CC2CCOC2=O)cc1 (configuration not stated)	-1	-1	3	-3	10*	-7	-1
CCC(C)[C@H](NC(=O)Nc1cccc(Br)c1)C(=O)OC (some centres not stated)	-2	0	9	-4	13*	-6	-1
NS(=O)(=O)c1ccc(NC(=O)c2ccc(-c3ccccc3)cc2)cc1	2	-7	-2	-8	6	/	/
CN1CCN(CC(=O)Nc2ccccc2Oc2ccccc2)CC1	2	-1	-7	4	2	/	/
O=C(/C=C/c1cccc([N+](=O)[O-])c1)N1CC[C@@]2(O)CCCC[C@H]2C1	-5	-4	2	-15	10*	0	-2
CCNC(=O)C[C@H]1CC[C@H]2[C@@H](COc3ccc(NC(=O)c4ccc5c(c4)OCO5)cc3C(=O)N2C)O1	5	-14	4	/	9.6*	15*	14*
COc1ccc(OC)c(/C=N/n2c(COc3ccccc3)n[nH]c2=S)c1	3	-1	-78	-43	-49	/	/
CCOc1ccc(NC(=O)CCNC(=O)Cn2cnc3ccccc3c2=O)cc1	-8	3	-9	-8	9.6*	-1	1
CCc1nc2c(OCc3ccc(Cl)cc3Cl)cccn2c1N(C)C(=O)c1ccccc1F	-9	1	11*	/	4	-4	-4
O=C(NCCc1ccc(Cl)cc1Cl)c1cncc(Br)c1	-5	3	0	-17	11*	-6	-2
CC(CCc1ccccc1)NC(=O)c1ccc(C(=O)NC(C)CCc2ccccc2)cc1 (configuration not stated)	-2	-3	-2	-4	0	/	/
O=C(NCC1CCCO1)C(c1cccnc1)N(C(=O)Cc1cccs1)c1cccnc1 (configuration not stated)	-1	6	13*	-6	11*	-9	-4
SMILES	DDE Tn6 FP inh	Tn7 DDE FP	PLCb3 inh	FID counter	PLCg1 inh	PLCg1 ctr	PLCbeta3 conf
CC(C)CCNC(=O)C(c1ccncc1)N(CC1CCCO1)C(=O)Cn1nnc(-c2ccc(F)cc2)n1 (configuration not stated)	1	4	-3	-1	0	/	/
Cc1ccc(N2C(=O)CSC2c2ccc3c(c2)OCO3)cc1 (configuration not stated)	3	-1	7	-10	5	/	/
COc1ccc(CC(N)c2csc(Nc3ccccn3)n2)cc1 (configuration not stated)	5	0	9	/	15*	0	2
COc1cc(/C(C)=N/NC(=O)CSc2nnc(C)s2)ccc1O	-7	-8	0	-17	3	/	/
C=CCC[C@H](Cc1ccc(F)cc1)C(=O)OC[C@H](Cc1c[nH]c2ccccc12)NC(=O)[C@@H](CC=C)CC(=O)N[C@H](CO)Cc1ccccc1	-11	0	-3	/	12*	5	-1
O=[N+]([O-])c1ccc(Nc2ccccc2O)c([N+](=O)[O-])c1	5	-3	5	/	9.5*	1	-1
Cc1cc(S(=O)(=O)N2CCCCC2CCNC(=O)C(=O)NCc2cccnc2)ccc1F (configuration not stated)	-12	-3	0	/	3	/	/
O=C(Cc1ccc(Cl)cc1)NC1CCCN(Cc2ccccc2F)C1 (configuration not stated)	5	-9	-2	-6	12*	-3	2
COc1cc(-c2cc(C(=O)O)c3c(OC)c(OC)c(OC)cc3n2)ccc1O	5	-4	-24	-1	-18	/	/
CNc1nc(C)c(C(C)(C)C)s1	-2	-5	-2	-3	2	/	/
Cc1ccc2nc3n(c(=O)c2c1)CCCCC3	-8	-1	5	-3	11*	-7	-4
CCNS(=O)(=O)c1ccc(CCC(=O)Nc2ccc3c(c2)OCO3)cc1	-3	-2	1	-6	2	/	/
COc1cccc(C2CC(c3ccc(Cl)cc3)n3nc(N)nc3N2)c1 (configuration not stated)	-9	2	-79	-23	-61	/	/
CCc1nc2ccc(C(=O)NCCOc3ccc(OC)cc3)cn2c1N(CCN(C)C)CC1CC1	-10	-9	-3	/	0	/	/
COc1ccc(S(=O)(=O)CCC(=O)NCCc2cccc(C)c2)cc1	-11	-7	-3	-10	9.7*	-2	0
O=C(O)C1CCCCN1C(=O)c1ccc(S(=O)(=O)N2CCCC2)cc1 (configuration not stated)	0	-2	1	/	9.7*	-3	0
Cc1cc(NC(=O)c2cc(-c3ccccc3)on2)n(-c2ccccc2)n1	-3	-5	12*	-2	9	-9	-8
CCN1CCN(C(=O)c2cc3c(-c4ccc(Cl)cc4)nn(C)c3s2)CC1	1	-6	-109	24	-71	/	/
COc1ccc(/C=C/c2c([N+](=O)[O-])c(=O)n(C)c(=O)n2C)cc1	1	-7	-4	-1	4	/	/
CN(C)S(=O)(=O)n1cc(/C=C(\NC(=O)c2ccccc2F)C(=O)N2CCCC2)c2ccccc21	-6	5	-3	-43	6	/	/
